Bioassay records (PubChem)
An excerpt weighted towards active compounds, which were near 0.77% of everything screened.
bIAP inhibitor: blocks bovine intestinal alkaline phosphatase activity | inhibition, % at 20 µM | 190,000 tested, under 10 active | AID 1019 | purified bovine IAP, CDP-star luminescence, 30 min;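 active = over 50% inhibition of intestinal alkaline phosphatase at 20 µM in the single-dose screen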
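System: purified bovine intestinal alkaline phosphatase (IAP) enzyme; Input: IAP diluted 1/65,000,000 in the well; Measured by: CDP-star luminescence signal; Compound dosing: 20 µM single dose; Incubation: 30 min reaction at room temperature.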
mIAP act: mouse IAP activation | muIAP, CDP-Star luminescence, 30 min; stronger effect = higher value; 1 = vehicle-only enzyme signal, 0 = enzyme-free wells | activation factor at 10 µM | 330,000 tested, 0.24% active | AID 2805;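 active = activation factor of at least 2 at 20 µM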
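Assay system: mouse IAP enzyme / Compound: DMSO-dissolved test compounds / Timing: 30 min, room temperature / Measured by: luminescence from enzymatic CDP-Star hydrolysis / Control set: DMSO-only wells, enzyme-free buffer wells as negative control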
hIAP act: human IAP activation; P09923; purified human IAP, CDP-Star luminescence, 30 min; stronger effect = higher value; 1 = vehicle-only enzyme, 0 = enzyme-free background; activation factor at 10 µM; 330,000 tested, 0.16% active; AID 2524;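 active = activation factor of the enzyme at least 2-fold when tested at 20 µM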
Target sequence (P09923 whole entry, looked up): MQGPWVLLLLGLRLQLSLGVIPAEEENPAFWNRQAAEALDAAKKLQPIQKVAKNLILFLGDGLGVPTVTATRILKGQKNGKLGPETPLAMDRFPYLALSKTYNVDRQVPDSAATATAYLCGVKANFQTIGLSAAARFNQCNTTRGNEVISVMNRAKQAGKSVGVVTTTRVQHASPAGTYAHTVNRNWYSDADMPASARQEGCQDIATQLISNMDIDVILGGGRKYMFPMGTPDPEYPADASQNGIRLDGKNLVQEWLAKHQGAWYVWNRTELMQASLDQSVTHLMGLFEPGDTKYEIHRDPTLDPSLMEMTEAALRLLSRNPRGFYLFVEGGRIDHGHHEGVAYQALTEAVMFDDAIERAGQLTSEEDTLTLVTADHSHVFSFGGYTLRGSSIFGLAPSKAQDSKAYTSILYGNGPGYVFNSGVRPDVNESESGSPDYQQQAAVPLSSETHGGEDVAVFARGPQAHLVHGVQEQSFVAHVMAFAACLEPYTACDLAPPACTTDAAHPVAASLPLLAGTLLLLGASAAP
hIAP block: human IAP inhibition | purified IAP, CDP-Star luminescence, 30 min | inhibition, % at 10 µM | 330,000 tested, 0.12% active | AID 2544;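 active = inhibition reaching a set limit with compound at 10 µM in the primary screen, cut at about 35% in these data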
mIAP inh: blocks mouse intestinal alkaline phosphatase; inhibition, % at 10 µM; 330,000 tested, 0.2% active; AID 2806; purified mouse IAP, CDP-Star luminescence, 30 min;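 active = inhibition of at least 40% at 10 µM in the primary screen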
bIAP activator: increases bovine intestinal alkaline phosphatase activity; purified bovine IAP, CDP-star luminescence, 30 min; stronger effect = higher value; fold of DMSO-control signal, blank-subtracted; activation factor at 20 µM; 200,000 tested, 0.17% active;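 active = activation factor of 2 or more at 20 µM, a signal rise over negative controls twice the positive control's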
mIAP inh confirm: mouse IAP inhibition confirmation | purified mouse IAP, CDP-Star luminescence, 30 min | inhibition, % at 10 µM | shares compounds with mIAP inh | 11,000 tested, 4.7% active;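 active = inhibition of at least 40% at 10 µM in either of the two replicates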
Hits are given with their value; n = inactive; x = not tested or not shown.

SMILES	bIAP inhibitor	mIAP act	hIAP act	hIAP block	mIAP inh	bIAP activator	mIAP inh confirm
CCOc1ccc(OCC)c(S(=O)(=O)N2CCCCC2C)c1 (stereo not given)	n	n	n	n	n	n	x
Cc1ccc(C(=O)Nc2nc(-c3ccco3)c(-c3ccco3)s2)o1	x	n	n	n	64	x	68
CC(=O)O/N=C/c1c(N2CCOCC2)n(C)c2ccccc12	n	n	n	n	n	n	x
Cc1ccc(NS(=O)(=O)c2ccc3[nH]c(=O)oc3c2)c(C)c1	x	n	n	n	80	x	85
COc1ccccc1NC(=O)NNC(=O)c1ccc2ccccc2c1O	x	n	n	n	n	x	x
CCCCOc1[nH]c2nc(-c3ccco3)n(Cc3ccco3)c(=N)c2c1C#N	n	n	n	n	63	n	68
Cc1ccc(NC(=O)CCNS(=O)(=O)c2ccc3[nH]c(=O)oc3c2)c(Cl)c1	x	n	n	n	58.7	x	62.2
CC1=C(C(=O)Nc2ccccc2)C(c2ccc(C)o2)n2c(s/c(=C\c3ccco3)c2=O)=N1 (stereo not given)	n	n	n	n	44	n	65
C/C(=N\NC(=O)CC#N)c1cc2ccc(O)cc2oc1=O	n	n	n	n	43.3	n	48.0
O=C(Nc1ccc(Cl)cc1Cl)NC1CCN(S(=O)(=O)c2ccc(F)cc2)CC1	x	5.4	n	n	n	x	n
COc1ccc(C)cc1S(=O)(=O)N1CC(C)OC(C)C1 (stereo not given)	n	n	n	n	n	n	x
Cc1nc2cc(-c3ccsc3-n3c(C)ccc3C)[nH]n2c(=O)c1Cl	n	n	n	n	63	n	78
O=C(N=Nc1c(O)[nH]c2ccccc12)c1cccc(S(=O)(=O)Nc2ccccc2Cl)c1	n	n	n	n	n	n	x
Cc1ccc(S(=O)(=O)c2nc(-c3ccco3)oc2NCC2CCCO2)cc1 (stereo not given)	n	x	x	x	x	n	x
Cc1cc(=O)n2[nH]cc(C(=O)O)c2n1	n	n	n	n	53	n	58
O=c1sc(Nc2ccccc2)nc2ccccc12	n	n	n	n	n	n	x
CCc1nnc(NC(=O)c2ccc3ccccc3n2)s1	n	n	n	n	n	n	x
Oc1ccc(-c2cn3c(n2)SCC3)cc1O	n	n	n	n	61	n	92
Oc1ccc(Cl)cc1-c1cc(-c2ccco2)[nH]n1	n	n	n	n	80	n	80
Cc1cc(=O)n2[nH]c(-c3ccsc3-n3c(C)ccc3C)cc2n1	x	n	n	n	50	x	59
O=C(Nc1ccc(Cl)cc1)Nc1cc(S(=O)(=O)N2CCOCC2)ccc1N1CCCC1	n	2.9	n	n	n	n	n
CC(NC(=O)NC1CCCCC1)C(c1cccs1)N1CCOCC1 (stereo not given)	n	n	n	n	n	n	x
Nc1c(C(=O)N/N=C/c2cccnc2)oc2nc(-c3ccco3)cc(-c3ccco3)c12	x	n	n	n	49	x	41
Cn1nc(OC(=O)Nc2cccc(Cl)c2)cc1C(F)(F)F	n	3.41	n	n	n	n	n
Cc1cccc(C2=NN(c3ccccc3)[C@H](CO)[C@H]2c2ccccc2)c1	x	2.2	x	x	n	x	n
SMILES	bIAP inhibitor	mIAP act	hIAP act	hIAP block	mIAP inh	bIAP activator	mIAP inh confirm
CC(=O)c1ccc(N(C(=O)c2ccco2)C(C(=O)NC2CCCC2)c2cccs2)cc1 (stereo not given)	x	n	n	n	n	x	x
CC(C)(C)NC(=O)c1ccc2c(c1)CCO2	x	n	n	n	n	x	x
C=CCN=c1scc(-c2ccco2)n1/N=C/c1ccc(O)c(O)c1O	x	n	n	n	58.6	x	67.7
COc1cccc(NC(=O)Nc2ccc(C(C)(C)C)cc2)c1	n	4.4	n	n	n	n	n
COc1ccc(NC(=O)NC[C@@H]2CC[C@@H](Cc3ccc(-c4ccccc4)cc3)O2)cc1	x	2.65	x	x	n	x	n
Oc1ccc(Br)cc1-c1cc(-c2ccco2)[nH]n1	n	n	n	n	n	n	x
COc1ccc(C(C(=O)NC2CCCC2)N(C(=O)c2snc(-c3ccc(F)cc3)c2N)c2ccc(F)cc2)cc1 (stereo not given)	n	n	n	n	n	n	x
O=C1NC(=Nc2ccc3ccccc3c2)S/C1=C/c1ccco1	n	n	n	n	56.5	n	57.1
CC(C)OC(=O)C1C(=O)CC(C)(O)C(C(=O)OC(C)C)C1c1cccnc1 (stereo not given)	n	n	n	n	n	n	x
CCc1ccc(NC(=S)NC2CC3CCCC(C2)N3Cc2ccccc2)cc1 (stereo not given)	n	5	n	n	n	4.6	n
O=C(NN1C(=O)/C(=C/C=C/c2ccco2)SC1=S)c1ccccc1O	x	n	n	n	87	x	93
COc1cc(/C=C2\SC(=S)N(NC(=O)c3cccc(O)c3)C2=O)ccc1O	x	n	n	n	n	x	x
Cc1cccc(N=C2NC(=O)/C(=C/C=C/c3ccco3)S2)c1	n	x	x	x	x	n	x
COc1cccc(NC(=O)Nc2ccc(C)c(Cl)c2)c1	n	4.1	n	n	n	n	n
O=S(=O)(NCC1CC1)c1cccc(S(=O)(=O)N2CCCC2)c1	n	n	n	n	n	n	x
O=C(CCl)Nc1nc(-c2ccco2)c(-c2ccco2)s1	n	n	n	n	77	n	74
C=CCn1cc(CN2CCC(C(=O)Nc3cccc(-c4cccc(F)c4)c3)CC2)c(C)n1	x	2.49	n	n	n	x	n
N=C1/C(=C\c2coc3ccc(O)cc3c2=O)C(=O)N=C2SC=CN12	x	n	n	n	59	x	64
S=C(Nc1ccc(Nc2ccccc2)cc1)NC1CCCCCC1	n	n	n	n	n	n	x
Cn1cccc1/C=C1\SC(=S)N(Nc2ccccc2)C1=O	x	n	n	n	40.3	x	49.7
Cc1cc(Cn2nc(-c3ccccc3)cc2C(=O)NCc2cccc(C(F)(F)F)c2)on1	x	3.29	n	n	n	x	n
COC(=O)c1ccc(C(=O)NC2CCSc3ccccc32)cc1 (stereo not given)	x	n	n	n	n	x	x
O=C(NC1CCCC1)c1ccc(COCC(F)(F)F)o1	n	n	n	n	n	n	x
O=C(CSc1n[nH]c(=O)[nH]c1=O)N1CCCCCC1	x	n	n	n	n	x	x
C[C@@H]1O[C@@H](O[C@H]2[C@H](O)[C@@H](O)[C@H](Oc3c(-c4ccc(O)c(O)c4)oc4cc(O)cc(O)c4c3=O)O[C@@H]2CO)[C@H](O)[C@H](O)[C@H]1O	x	n	n	n	58	x	48
O=C(CCC1CCCCC1)Nc1nccs1	n	n	n	n	n	n	x
CN(C1CCS(=O)(=O)C1)S(=O)(=O)c1ccc(N2CCCC2=O)cc1 (stereo not given)	n	n	n	n	n	n	x
